Experimental data taken from ChEMBL document CHEMBL4190346, “Structure-based design, synthesis, and biological evaluation of withaferin A-analogues as potent apoptotic inducers” (Eur J Med Chem, 2017).
Calls of active or inactive are those of the source. No cut-off for these calls is given here.

Experiments:
[1] = tested on: Vero; test: Cytotoxicity against African green monkey Vero cells assessed as reduction in cell viability using compound addition to cell culture cells in lag phase of growth and incubated for 48 hrs by MTT assay; format: cell-based, Chlorocebus sabaeus; conditions: Chlorocebus sabaeus, Vero, 48 h; read-out: IC50
[2] = tested on: HeLa; test: Induction of apoptosis in human HeLa cells assessed as increase in caspase-3 activity by measuring pNA release level at 24 uM incubated for 4 hrs using c-DEVD-pNA substrate by colorimetric assay; format: functional
How it was run: (§1)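 HeLa cells in DMEM with 10% FBS were exposed for 4 h (fixed 24 or 32 level for 8 h). Staurosporine for 4 h served as the positive control. Cells were lysed at 4 °C for 10 min and centrifuged, and supernatant protein was measured by Bradford. Caspase-3 activity was read colorimetrically as nmol pNA/min/mL, with treated/untreated OD ratios. Values are means ± SD of three independent experiments in triplicate.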

[3] = tested on: A549; test: Cytotoxicity against human A549 cells assessed as reduction in cell viability using compound addition to cell culture cells in lag phase of growth and incubated for 48 hrs by MTT assay; format: functional, cell-based; conditions: Homo sapiens, A549, 48 h; read-out: IC50
[4] = tested on: A549; test: Cytotoxicity against human A549 cells assessed as reduction in cell viability using compound addition to cell culture cells in log phase of growth and incubated for 48 hrs by MTT assay; format: functional, cell-based; conditions: Homo sapiens, A549, 48 h; read-out: IC50
[5] = tested on: HeLa; test: Cytotoxicity against human HeLa cells assessed as reduction in cell viability using compound addition to cell culture cells in log phase of growth and incubated for 48 hrs by MTT assay; format: functional, cell-based; conditions: Homo sapiens, HeLa, 48 h; read-out: IC50
[6] = tested on: Vero; test: Cytotoxicity against African green monkey Vero cells assessed as reduction in cell viability using compound addition to cell culture cells in log phase of growth and incubated for 48 hrs by MTT assay; format: cell-based, Chlorocebus sabaeus; conditions: Chlorocebus sabaeus, Vero, 48 h; read-out: IC50
[7] = tested on: MCF7; test: Cytotoxicity against human MCF7 cells assessed as reduction in cell viability using compound addition to cell culture cells in lag phase of growth and incubated for 48 hrs by MTT assay; format: functional, cell-based; conditions: Homo sapiens, MCF7, 48 h; read-out: IC50
[8] = tested on: HeLa; test: Induction of apoptosis in human HeLa cells assessed as […] by measuring pNA release level at 32 uM incubated for 8 hrs using c-DEVD-pNA substrate by colorimetric assay; format: functional, cell-based; how it was run: as §1
[9] = tested on: HeLa; test: Cytotoxicity against human HeLa cells assessed as reduction in cell viability using compound addition to cell culture cells in lag phase of growth and incubated for 48 hrs by MTT assay; format: functional, cell-based; conditions: Homo sapiens, HeLa, 48 h; read-out: IC50
[10] = tested on: HeLa; test: Induction of apoptosis in human HeLa cells assessed as increase in caspase-3 activity by measuring pNA release level at 8 uM incubated for 4 hrs using c-DEVD-pNA substrate by colorimetric assay; format: functional; how it was run: as §1
[11] = tested on: HeLa; test: Induction of apoptosis in human HeLa cells assessed as increase in caspase-3 activity by measuring pNA release level at 12 uM incubated for 4 hrs using c-DEVD-pNA substrate by colorimetric assay; format: functional; how it was run: as §1
[12] = tested on: HeLa; test: Induction of apoptosis in human HeLa cells assessed as increase in caspase-3 activity by measuring pNA release level at 32 uM incubated for 4 hrs using c-DEVD-pNA substrate by colorimetric assay; format: functional; how it was run: as §1
[13] = tested on: HeLa; test: Induction of apoptosis in human HeLa cells assessed as increase in caspase-3 activity by measuring pNA release level at 16 uM incubated for 4 hrs using c-DEVD-pNA substrate by colorimetric assay; format: functional; how it was run: as §1
[14] = tested on: MCF7; test: Cytotoxicity against human MCF7 cells assessed as reduction in cell viability using compound addition to cell culture cells in log phase of growth and incubated for 48 hrs by MTT assay; format: functional, cell-based; conditions: Homo sapiens, MCF7, 48 h; read-out: IC50
[15] = tested on: MCF7 (Homo sapiens); test: Ratio of IC50 for cytotoxicity against human MCF7 cells incubated for 48 hrs to IC50 for cytotoxicity against human MCF7 cells incubated for 72 hrs
[16] = tested on: MCF7 (Homo sapiens); test: as above; remark: listed apart in the source
[17] = tested on: MCF7; test: Ratio of IC50 for cytotoxicity against human MCF7 cells incubated for 48 hrs to IC50 for cytotoxicity against human MCF7 cells incubated for 72 hrs; format: functional

SMILES	IC50 [1] [nM]	Activity [2] [nmol/min/mL]	IC50 [3] [nM]	IC50 [4] [nM]	IC50 [5] [nM]	IC50 [6] [nM]	IC50 [7] [nM]	Activity [8]	IC50 [9] [nM]	Activity [10] [nmol/min/mL]	Activity [11] [nmol/min/mL]	Activity [12] [nmol/min/mL]	Activity [13] [nmol/min/mL]	IC50 [14] [nM]	Ratio IC50 [15]	Ratio IC50 [16]	Ratio IC50 [17]
CCC(=O)OCC1=C(C)C[C@H]([C@@H](C)[C@H]2CC[C@H]3[C@@H]4C[C@H]5O[C@]56[C@@H](OC(=O)CC)C=CC(=O)[C@]6(C)[C@H]4CC[C@]23C)OC1=O	1500	1.6	2600	4100	1100	800	2400	Active	2100	0.58	1.1	1.7	2.3	1100			
CC1=C(CO)C(=O)O[C@@H]([C@@H](C)[C@H]2CC[C@H]3[C@@H]4C[C@H]5O[C@]56[C@@H](O)[C@@H](N(Cc5ccccc5)Cc5ccccc5)CC(=O)[C@]6(C)[C@H]4CC[C@]23C)C1	32900		40000	> 40000	> 40000	15600	15400		22200					18500	>3	>3	>3
CC1=C(CO)C(=O)O[C@@H]([C@@H](C)[C@H]2CC[C@H]3[C@@H]4C[C@H]5O[C@]56[C@@H](O)C=C[C@@H](O)[C@]6(C)[C@H]4CC[C@]23C)C1	7100		> 40000	17300	17500	6000	16800		15800					7500	>3	>3	>3
CCCC(=O)OCC1=C(C)C[C@H]([C@@H](C)[C@H]2CC[C@H]3[C@@H]4C[C@H]5O[C@]56[C@@H](O)C=CC(=O)[C@]6(C)[C@H]4CC[C@]23C)OC1=O	700	1.24	2600	2200	1200	500	2400	Active	1900	0.54	0.72	1.33	1.22	1000			
CCCC(=O)OCC1=C(C)C[C@H]([C@@H](C)[C@H]2CC[C@H]3[C@@H]4C[C@H]5O[C@]56[C@@H](OC(=O)CCC)C=CC(=O)[C@]6(C)[C@H]4CC[C@]23C)OC1=O	1600	0.88	2800	1900	1600	700	1000	Active	1900	0.15	0.61	1.7	0.93	1000			
CC1=C(COC(=O)CBr)C(=O)O[C@@H]([C@@H](C)[C@H]2CC[C@H]3[C@@H]4C[C@H]5O[C@]56[C@@H](O)C=CC(=O)[C@]6(C)[C@H]4CC[C@]23C)C1	1100		3900	4800	4900	1600	1200		2100					900	>3	>3	>3
CC1=C(COC(=O)c2ccoc2)C(=O)O[C@@H]([C@@H](C)[C@H]2CC[C@H]3[C@@H]4C[C@H]5O[C@]56[C@@H](OC(=O)c5ccoc5)C=CC(=O)[C@]6(C)[C@H]4CC[C@]23C)C1	900		3600	3800	3800	900	1500		2900					1700	>3	>3	>3
CNc1ccccc1C(=O)OCC1=C(C)C[C@H]([C@@H](C)[C@H]2CC[C@H]3[C@@H]4C[C@H]5O[C@]56[C@@H](O)C=CC(=O)[C@]6(C)[C@H]4CC[C@]23C)OC1=O	1200		3700	4700	4200	1600	1600		1600					1000	>3	>3	>3
CC1=C(C=O)C(=O)O[C@@H]([C@@H](C)[C@H]2CC[C@H]3[C@@H]4C[C@H]5O[C@]56[C@@H](O)C=CC(=O)[C@]6(C)[C@H]4CC[C@]23C)C1	4400		15700	13500	10900	3600	3700		6500					2100	>3	>3	>3
CC1=C(COC(=O)c2cccc3ccccc23)C(=O)O[C@@H]([C@@H](C)[C@H]2CC[C@H]3[C@@H]4C[C@H]5O[C@]56[C@@H](O)C=CC(=O)[C@]6(C)[C@H]4CC[C@]23C)C1	400		6400	13700	3500	600	900		2000					2200	>3	>3	>3
